Experimental data taken from ChEMBL document CHEMBL2331542, “Synthesis and in vitro antibacterial activity of quinolone/naphthyridone derivatives containing 3-alkoxyimino-4-(methyl)aminopiperidine scaffolds” (2013).
In brackets after ≈: the same amount, converted by molar mass.

Experiments:
Type in all cases: functional
[1] = system: Klebsiella pneumoniae; assay: Antibacterial activity against extended-spectrum beta-lactamase-producing Klebsiella pneumoniae isolate 12-4
Method in brief: (§1)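 MIC determined in vitro by a standard technique and defined as the lowest compound concentration giving complete inhibition of bacterial growth. The Gram-positive and Gram-negative panels were tested alongside gemifloxacin, levofloxacin and ciprofloxacin reference drugs.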

[2] = system: Klebsiella pneumoniae; assay: Antibacterial activity against extended-spectrum beta-lactamase-producing Klebsiella pneumoniae isolate 12-1; method in brief: as §1
[3] = system: Staphylococcus epidermidis; assay: Antibacterial activity against methicillin-resistant Staphylococcus epidermidis isolate 12-35
Method in brief: (§2)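 MIC determined in vitro by standard techniques, defined as the lowest compound concentration giving complete inhibition of bacterial growth. Gemifloxacin, levofloxacin and ciprofloxacin were tested alongside as reference drugs.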

[4] = system: Klebsiella pneumoniae; assay: Antibacterial activity against Klebsiella pneumoniae isolate 12-4; method in brief: as §1
[5] = system: Staphylococcus aureus; assay: Antibacterial activity against Staphylococcus aureus […]; method in brief: as §1
[6] = system: Staphylococcus aureus; assay: Antibacterial activity against methicillin-resistant Staphylococcus aureus isolate 12-15; method in brief: as §2
[7] = system: Staphylococcus epidermidis; assay: Antibacterial activity against methicillin-resistant Staphylococcus epidermidis isolate 12-33; method in brief: as §2
[8] = system: Klebsiella pneumoniae; assay: Antibacterial activity against extended-spectrum beta-lactamase-producing Klebsiella pneumoniae isolate 12-2; method in brief: as §1
[9] = system: Staphylococcus epidermidis; assay: Antibacterial activity against methicillin-sensitive Staphylococcus epidermidis isolate 12-3; method in brief: as §1
[10] = system: Staphylococcus aureus; assay: Antibacterial activity against methicillin-sensitive Staphylococcus aureus isolate 12-6; method in brief: as §1
[11] = system: Staphylococcus epidermidis; assay: Antibacterial activity against methicillin-sensitive Staphylococcus epidermidis isolate 12-1; method in brief: as §1
[12] = system: Klebsiella pneumoniae; assay: Antibacterial activity against Klebsiella pneumoniae isolate 12-1; method in brief: as §1
[13] = system: Pseudomonas aeruginosa; assay: Antibacterial activity against Pseudomonas aeruginosa ATCC 27853; method in brief: as §1
[14] = system: Staphylococcus epidermidis; assay: Antibacterial activity against methicillin-resistant Staphylococcus epidermidis isolate 12-5; method in brief: as §2
[15] = system: Escherichia coli; assay: Antibacterial activity against extended-spectrum beta-lactamase-producing Escherichia coli isolate 12-1; method in brief: as §1
[16] = system: Escherichia coli; assay: Antibacterial activity against Escherichia coli ATCC 25922; method in brief: as §1
[17] = system: Escherichia coli; assay: Antibacterial activity against Escherichia coli isolate 12-5; method in brief: as §1
[18] = system: Streptococcus pneumoniae; assay: Antibacterial activity against Streptococcus pneumoniae isolate 12-5; method in brief: as §1
[19] = system: Streptococcus pneumoniae; assay: Antibacterial activity against Streptococcus pneumoniae isolate 12-2; method in brief: as §1
[20] = system: Staphylococcus aureus; assay: Antibacterial activity against methicillin-resistant Staphylococcus aureus isolate 12-13; method in brief: as §2
[21] = system: Pseudomonas aeruginosa; assay: Antibacterial activity against Pseudomonas aeruginosa isolate 12-2; method in brief: as §1
[22] = system: Pseudomonas aeruginosa; assay: Antibacterial activity against Pseudomonas aeruginosa isolate 12-1; method in brief: as §1
[23] = system: Staphylococcus epidermidis; assay: Antibacterial activity against methicillin-sensitive Staphylococcus epidermidis isolate 12-2; method in brief: as §1
[24] = system: Escherichia coli; assay: Antibacterial activity against Escherichia coli isolate 12-1; method in brief: as §1
[25] = system: Escherichia coli; assay: Antibacterial activity against Escherichia coli isolate 12-4; method in brief: as §1
[26] = system: Escherichia coli; assay: Antibacterial activity against extended-spectrum beta-lactamase-producing Escherichia coli isolate 12-2; method in brief: as §1
[27] = system: Escherichia coli; assay: Antibacterial activity against extended-spectrum beta-lactamase-producing Escherichia coli isolate 12-4; method in brief: as §1
[28] = system: Klebsiella pneumoniae; assay: Antibacterial activity against Klebsiella pneumoniae isolate 12-2; method in brief: as §1
[29] = system: Staphylococcus aureus; assay: Antibacterial activity against methicillin-resistant Staphylococcus aureus isolate 12-3; method in brief: as §2
[30] = system: Staphylococcus aureus; assay: Antibacterial activity against methicillin-sensitive Staphylococcus aureus isolate 12-10; method in brief: as §1
[31] = system: Staphylococcus aureus; assay: Antibacterial activity against methicillin-sensitive Staphylococcus aureus isolate 12-7; method in brief: as §1

SMILES | MIC [1] [µg/mL] | MIC [2] [µg/mL] | MIC [3] [µg/mL] | MIC [4] [µg/mL] | MIC [5] [µg/mL] | MIC [6] [µg/mL] | MIC [7] [µg/mL] | MIC [8] [µg/mL] | MIC [9] [µg/mL] | MIC [10] [µg/mL] | MIC [11] [µg/mL] | MIC [12] [µg/mL] | MIC [13] [µg/mL] | MIC [14] [µg/mL] | MIC [15] [µg/mL] | MIC [16] [µg/mL] | MIC [17] [µg/mL] | MIC [18] [µg/mL] | MIC [19] [µg/mL] | MIC [20] [µg/mL] | further results
CNC1CCN(c2c(F)cc3c(=O)c(C(=O)O)cn4c3c2OC[C@@H]4C)C/C1=N\OC (stereo partly drawn) | 0.5 (≈ 1.19 µM) | 16 (≈ 38.2 µM) | 0.125 (≈ 0.299 µM) | 0.5 (≈ 1.19 µM) | 0.25 (≈ 0.597 µM) | 1 (≈ 2.39 µM) | < 0.008 | 16 (≈ 38.2 µM) | 0.5 (≈ 1.19 µM) | 0.25 (≈ 0.597 µM) | 0.5 (≈ 1.19 µM) | 1 (≈ 2.39 µM) | 4 (≈ 9.56 µM) | 0.125 (≈ 0.299 µM) | 128 (≈ 306 µM) | 0.25 (≈ 0.597 µM) | 128 (≈ 306 µM) | 1 (≈ 2.39 µM) | 1 (≈ 2.39 µM) | 1 (≈ 2.39 µM) | MIC [21]: 8 µg/mL (≈ 19.1 µM); MIC [22]: 8 µg/mL (≈ 19.1 µM); MIC [23]: 2 µg/mL (≈ 4.78 µM); MIC [24]: 8 µg/mL (≈ 19.1 µM); MIC [25]: 128 µg/mL (≈ 306 µM); MIC [26]: > 128 µg/mL; MIC [27]: 16 µg/mL (≈ 38.2 µM); MIC [28]: 1 µg/mL (≈ 2.39 µM); MIC [29]: 1 µg/mL (≈ 2.39 µM); MIC [30]: 0.25 µg/mL (≈ 0.597 µM); MIC [31]: 1 µg/mL (≈ 2.39 µM)
CCO/N=C1\CN(c2c(F)cc3c(=O)c(C(=O)O)cn(C4CC4)c3c2F)CCC1NC (stereo not drawn) | > 128 | 16 (≈ 36.8 µM) | 1 (≈ 2.3 µM) | 1 (≈ 2.3 µM) | 0.5 (≈ 1.15 µM) | 0.5 (≈ 1.15 µM) | 1 (≈ 2.3 µM) | 16 (≈ 36.8 µM) | 0.5 (≈ 1.15 µM) | 0.5 (≈ 1.15 µM) | 0.5 (≈ 1.15 µM) | 2 (≈ 4.6 µM) | 16 (≈ 36.8 µM) | 1 (≈ 2.3 µM) | > 128 | 16 (≈ 36.8 µM) | > 128 | 1 (≈ 2.3 µM) | 0.5 (≈ 1.15 µM) | 0.5 (≈ 1.15 µM) | MIC [21]: 16 µg/mL (≈ 36.8 µM); MIC [22]: 16 µg/mL (≈ 36.8 µM); MIC [23]: 1 µg/mL (≈ 2.3 µM); MIC [24]: 8 µg/mL (≈ 18.4 µM); MIC [25]: > 128 µg/mL; MIC [26]: > 128 µg/mL; MIC [27]: 16 µg/mL (≈ 36.8 µM); MIC [28]: 1 µg/mL (≈ 2.3 µM); MIC [29]: 0.5 µg/mL (≈ 1.15 µM); MIC [30]: 0.125 µg/mL (≈ 0.288 µM); MIC [31]: 128 µg/mL (≈ 295 µM)
CO/N=C1\CN(c2c(F)cc3c(=O)c(C(=O)O)cn(C4CC4)c3c2OC)CCC1N (stereo not drawn) | 64 (≈ 153 µM) | 8 (≈ 19.1 µM) | 0.25 (≈ 0.597 µM) | 0.5 (≈ 1.19 µM) | 0.06 (≈ 0.143 µM) | 0.25 (≈ 0.597 µM) | 2 (≈ 4.78 µM) | 16 (≈ 38.2 µM) | 0.25 (≈ 0.597 µM) | 0.25 (≈ 0.597 µM) | 0.25 (≈ 0.597 µM) | 2 (≈ 4.78 µM) | 4 (≈ 9.56 µM) | 0.25 (≈ 0.597 µM) | 64 (≈ 153 µM) | 4 (≈ 9.56 µM) | 64 (≈ 153 µM) | 2 (≈ 4.78 µM) | 0.25 (≈ 0.597 µM) | 0.25 (≈ 0.597 µM) | MIC [21]: 16 µg/mL (≈ 38.2 µM); MIC [22]: 16 µg/mL (≈ 38.2 µM); MIC [23]: 0.5 µg/mL (≈ 1.19 µM); MIC [24]: 2 µg/mL (≈ 4.78 µM); MIC [25]: 128 µg/mL (≈ 306 µM); MIC [26]: 64 µg/mL (≈ 153 µM); MIC [27]: 16 µg/mL (≈ 38.2 µM); MIC [28]: 2 µg/mL (≈ 4.78 µM); MIC [29]: 0.25 µg/mL (≈ 0.597 µM); MIC [30]: 0.125 µg/mL (≈ 0.299 µM); MIC [31]: 8 µg/mL (≈ 19.1 µM)
